Results: ChEMBL document CHEMBL3407444, “Novel 2,4-disubstituted pyrimidines as potent, selective, and cell-permeable inhibitors of neuronal nitric oxide synthase” (J Med Chem, 2015)

Tests used:
Nitric oxide synthase 1 [1] = molecular target: Nitric oxide synthase 1 (Rattus norvegicus, UniProt P29476); assay: Binding affinity to recombinant rat neuronal NOS overexpressed in Escherichia coli assessed as production of nitric oxide from L-arginine measured for 5 mins by oxyhemoglobin NO capture assay
Sequence of Nitric oxide synthase 1 (Rattus norvegicus, UniProt P29476) (P29476 whole entry): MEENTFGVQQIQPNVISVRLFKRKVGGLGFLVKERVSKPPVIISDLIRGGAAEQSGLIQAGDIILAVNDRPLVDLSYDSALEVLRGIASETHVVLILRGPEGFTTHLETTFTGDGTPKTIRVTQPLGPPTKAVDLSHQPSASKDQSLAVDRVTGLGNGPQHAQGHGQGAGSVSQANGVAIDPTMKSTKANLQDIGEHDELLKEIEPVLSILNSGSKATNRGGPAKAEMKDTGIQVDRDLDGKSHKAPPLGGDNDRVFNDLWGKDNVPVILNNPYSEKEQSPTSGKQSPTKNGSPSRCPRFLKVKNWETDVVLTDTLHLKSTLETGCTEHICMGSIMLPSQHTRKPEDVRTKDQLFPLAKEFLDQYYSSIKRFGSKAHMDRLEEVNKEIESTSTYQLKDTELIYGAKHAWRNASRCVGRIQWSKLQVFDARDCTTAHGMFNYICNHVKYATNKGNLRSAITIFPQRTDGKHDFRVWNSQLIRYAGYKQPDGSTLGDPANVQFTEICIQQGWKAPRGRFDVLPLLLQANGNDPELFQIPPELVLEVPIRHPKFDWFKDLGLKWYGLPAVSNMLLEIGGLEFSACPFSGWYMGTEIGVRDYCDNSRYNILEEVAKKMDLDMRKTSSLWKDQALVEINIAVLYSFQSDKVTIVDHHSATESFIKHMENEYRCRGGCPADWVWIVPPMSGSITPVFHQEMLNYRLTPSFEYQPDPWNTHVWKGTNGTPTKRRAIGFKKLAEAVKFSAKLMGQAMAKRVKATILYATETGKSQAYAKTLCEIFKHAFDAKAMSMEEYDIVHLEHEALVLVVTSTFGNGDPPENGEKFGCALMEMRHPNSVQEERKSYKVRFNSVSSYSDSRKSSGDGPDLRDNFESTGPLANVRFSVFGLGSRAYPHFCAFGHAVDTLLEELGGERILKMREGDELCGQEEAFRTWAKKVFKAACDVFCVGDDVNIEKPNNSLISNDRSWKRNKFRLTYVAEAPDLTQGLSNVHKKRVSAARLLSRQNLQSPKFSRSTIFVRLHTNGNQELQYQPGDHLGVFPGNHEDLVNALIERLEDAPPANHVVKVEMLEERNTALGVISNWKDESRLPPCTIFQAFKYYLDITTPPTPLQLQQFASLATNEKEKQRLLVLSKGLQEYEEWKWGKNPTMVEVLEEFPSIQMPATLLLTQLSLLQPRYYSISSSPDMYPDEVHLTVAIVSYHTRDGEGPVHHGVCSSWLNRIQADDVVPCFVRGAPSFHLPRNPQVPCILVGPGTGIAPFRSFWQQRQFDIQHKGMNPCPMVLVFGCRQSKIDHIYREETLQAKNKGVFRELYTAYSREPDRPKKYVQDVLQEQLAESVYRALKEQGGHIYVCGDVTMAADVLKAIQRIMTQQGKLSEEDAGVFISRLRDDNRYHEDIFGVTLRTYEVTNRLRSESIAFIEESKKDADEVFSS

[2] = Selectivity ratio of Ki for recombinant bovine endothelial NOS to Ki for recombinant rat neuronal NOS
[3] = Selectivity ratio of Ki for recombinant mouse macrophage inducible NOS to Ki for recombinant rat neuronal NOS
Homo sapiens = species: Homo sapiens; assay: Binding affinity to human sigma-2 receptor at 10 uM after 90 mins by radioligand displacement assay relative to control
CYP2C19 = CYP2C19 (Homo sapiens, UniProt P33261); assay: Inhibition of human liver microsomal CYP2C19 using S-mephenytoin as substrate at 10 uM preincubated for 5 mins followed by NADPH addition measured after 20 mins by LC-MS/MS analysis; type: ADME; settings: liver microsomes, probe S-mephenytoin
Sequence of CYP2C19 (P33261 whole entry): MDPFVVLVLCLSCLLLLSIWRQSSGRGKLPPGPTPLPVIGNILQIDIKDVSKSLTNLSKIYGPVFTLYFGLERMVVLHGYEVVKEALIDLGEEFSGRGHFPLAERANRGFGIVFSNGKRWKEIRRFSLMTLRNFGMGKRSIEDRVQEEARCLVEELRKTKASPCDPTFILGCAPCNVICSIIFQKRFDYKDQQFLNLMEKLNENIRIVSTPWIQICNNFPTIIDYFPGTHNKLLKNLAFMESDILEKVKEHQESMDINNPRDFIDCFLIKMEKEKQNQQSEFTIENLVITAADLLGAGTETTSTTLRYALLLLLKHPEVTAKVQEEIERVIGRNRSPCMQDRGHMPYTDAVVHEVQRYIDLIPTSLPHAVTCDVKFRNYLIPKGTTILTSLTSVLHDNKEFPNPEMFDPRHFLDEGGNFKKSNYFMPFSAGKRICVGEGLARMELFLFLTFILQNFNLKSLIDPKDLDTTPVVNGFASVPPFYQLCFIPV
Summary of the method: (§1)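 Human liver microsomes in Kphos buffer, test compound at 10 μM (DMSO). Probe substrate added and preincubated 5 min at 37 °C, then started with NADPH. Incubation times: CYP3A4 (midazolam) 5 min, CYP2D6 (bufuralol) 10 min, CYP2C19 (S-mephenytoin) 20 min. Stopped with cold acetonitrile containing internal standard. Metabolites measured by LC-MS/MS; % inhibition from peak-area ratios relative to DMSO control.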

[4] = molecular target: D(3) dopamine receptor (Homo sapiens) (UniProt P35462); settings: 10 uM
[5] = molecular target: T1, 5-hydroxytryptamine receptor 1A (Homo sapiens) (UniProt P08908); settings: 10 uM
T1 sequence (whole entry): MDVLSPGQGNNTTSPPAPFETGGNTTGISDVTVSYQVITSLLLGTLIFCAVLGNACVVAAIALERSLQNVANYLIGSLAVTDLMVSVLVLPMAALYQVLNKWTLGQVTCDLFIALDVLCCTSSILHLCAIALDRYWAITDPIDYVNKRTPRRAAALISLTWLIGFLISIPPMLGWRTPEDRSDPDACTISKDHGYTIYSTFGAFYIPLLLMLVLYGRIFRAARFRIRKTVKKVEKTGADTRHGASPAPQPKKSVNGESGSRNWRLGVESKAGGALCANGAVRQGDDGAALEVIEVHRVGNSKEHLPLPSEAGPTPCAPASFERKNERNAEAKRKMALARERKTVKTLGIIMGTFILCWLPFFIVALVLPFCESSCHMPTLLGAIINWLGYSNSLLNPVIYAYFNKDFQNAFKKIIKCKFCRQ

[6] = Permeability across apical to basolateral side in human Caco2 cells assessed as drug recovery at 10 uM after 2 hrs by LC/MS/MS analysis; type: ADME, cell-based; settings: caco-2, 2 h
Summary of the method: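 Caco-2 monolayers grown 3 weeks, integrity checked by Lucifer yellow transport. Compound 10 μM for 2 h added apically; apical buffer HBSS/10 mM HEPES with glucose, pH 6.5, basolateral transport buffer pH 7.4. Receiver side sampled and quantified by LC/MS/MS; recovery reported.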

[7] = molecular target: T2, Alpha-2C adrenergic receptor (Homo sapiens) (UniProt P18825); assay: Binding affinity to human adrenergic alpha-2C receptor at 10 uM after 90 mins by radioligand displacement assay relative to control
T2 sequence (whole entry): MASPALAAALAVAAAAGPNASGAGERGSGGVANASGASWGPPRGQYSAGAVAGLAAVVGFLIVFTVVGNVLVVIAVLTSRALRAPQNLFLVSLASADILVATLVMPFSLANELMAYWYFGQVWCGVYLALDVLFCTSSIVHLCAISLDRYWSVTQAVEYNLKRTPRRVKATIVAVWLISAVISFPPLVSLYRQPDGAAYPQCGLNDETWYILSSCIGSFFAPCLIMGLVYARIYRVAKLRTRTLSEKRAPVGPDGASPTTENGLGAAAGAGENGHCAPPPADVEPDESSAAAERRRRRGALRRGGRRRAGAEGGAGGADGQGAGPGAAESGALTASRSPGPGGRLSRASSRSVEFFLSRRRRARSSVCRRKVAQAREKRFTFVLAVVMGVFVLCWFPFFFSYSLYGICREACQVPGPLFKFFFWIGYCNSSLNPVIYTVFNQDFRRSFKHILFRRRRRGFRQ

[8] = molecular target: 5-hydroxytryptamine receptor 2A (Homo sapiens) (UniProt P28223); assay: Binding affinity to human 5-HT2A receptor at 10 uM after 90 mins by radioligand displacement assay relative to control
Sequence of 5-hydroxytryptamine receptor 2A (Homo sapiens) (P28223 whole entry): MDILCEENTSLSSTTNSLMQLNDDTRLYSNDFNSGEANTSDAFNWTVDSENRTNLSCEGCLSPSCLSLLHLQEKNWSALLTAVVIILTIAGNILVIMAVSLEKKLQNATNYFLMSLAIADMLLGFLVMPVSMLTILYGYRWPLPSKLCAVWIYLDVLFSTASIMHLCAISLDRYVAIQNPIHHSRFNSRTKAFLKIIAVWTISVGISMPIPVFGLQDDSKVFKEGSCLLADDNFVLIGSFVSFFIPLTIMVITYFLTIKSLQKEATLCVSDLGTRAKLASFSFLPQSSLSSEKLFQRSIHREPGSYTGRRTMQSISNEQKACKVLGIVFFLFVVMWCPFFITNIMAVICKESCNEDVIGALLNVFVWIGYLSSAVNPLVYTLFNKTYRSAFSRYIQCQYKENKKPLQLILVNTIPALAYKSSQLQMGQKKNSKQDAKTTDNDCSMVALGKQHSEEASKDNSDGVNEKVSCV

[9] = molecular target: T3, Sigma non-opioid intracellular receptor 1 (Homo sapiens, UniProt Q99720); assay: Binding affinity to human sigma-1 receptor after 90 mins by radioligand displacement assay
T3 sequence (Q99720 whole entry): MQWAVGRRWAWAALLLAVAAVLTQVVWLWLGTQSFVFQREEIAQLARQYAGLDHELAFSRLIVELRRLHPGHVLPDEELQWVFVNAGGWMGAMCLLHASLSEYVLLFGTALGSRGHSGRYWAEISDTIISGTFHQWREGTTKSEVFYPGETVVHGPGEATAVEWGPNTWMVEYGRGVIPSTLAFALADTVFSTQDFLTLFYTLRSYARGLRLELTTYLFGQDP

CYP2D6 = CYP2D6 (Homo sapiens, UniProt P10635); assay: Inhibition of human liver microsomal CYP2D6 using bufuralol as substrate at 10 uM preincubated for 5 mins followed by NADPH addition measured after 10 mins by LC-MS/MS analysis; type: ADME; settings: liver microsomes, probe bufuralol; summary of the method: as §1
Sequence of CYP2D6 (P10635 whole entry): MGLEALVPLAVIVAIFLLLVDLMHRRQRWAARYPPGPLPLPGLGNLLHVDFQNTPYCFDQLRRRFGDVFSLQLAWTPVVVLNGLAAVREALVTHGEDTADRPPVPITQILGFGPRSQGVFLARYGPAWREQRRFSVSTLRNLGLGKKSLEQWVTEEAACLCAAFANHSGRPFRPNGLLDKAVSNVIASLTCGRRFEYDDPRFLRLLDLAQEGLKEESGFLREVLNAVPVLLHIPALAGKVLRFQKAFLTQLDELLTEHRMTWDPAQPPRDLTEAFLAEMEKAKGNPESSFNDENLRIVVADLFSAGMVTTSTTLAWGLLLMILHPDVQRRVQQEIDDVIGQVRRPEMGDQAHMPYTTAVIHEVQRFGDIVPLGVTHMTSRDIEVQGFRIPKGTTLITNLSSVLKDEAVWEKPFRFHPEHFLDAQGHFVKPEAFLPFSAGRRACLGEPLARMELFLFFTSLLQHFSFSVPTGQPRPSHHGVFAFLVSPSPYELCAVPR

[10] = molecular target: T4, Alpha-2C adrenergic receptor (Homo sapiens, UniProt P18825); assay: Binding affinity to human adrenergic alpha-2C receptor after 90 mins by radioligand displacement assay
T4 sequence (P18825 whole entry): T2 sequence (whole entry)

CYP3A4 = CYP3A4 (Homo sapiens, UniProt P08684); assay: Inhibition of human liver microsomal CYP3A4 using midazolam as substrate at 10 uM preincubated for 5 mins followed by NADPH addition measured after 5 mins by LC-MS/MS analysis; type: ADME; settings: liver microsomes, probe midazolam; summary of the method: as §1
Sequence of CYP3A4 (P08684 whole entry): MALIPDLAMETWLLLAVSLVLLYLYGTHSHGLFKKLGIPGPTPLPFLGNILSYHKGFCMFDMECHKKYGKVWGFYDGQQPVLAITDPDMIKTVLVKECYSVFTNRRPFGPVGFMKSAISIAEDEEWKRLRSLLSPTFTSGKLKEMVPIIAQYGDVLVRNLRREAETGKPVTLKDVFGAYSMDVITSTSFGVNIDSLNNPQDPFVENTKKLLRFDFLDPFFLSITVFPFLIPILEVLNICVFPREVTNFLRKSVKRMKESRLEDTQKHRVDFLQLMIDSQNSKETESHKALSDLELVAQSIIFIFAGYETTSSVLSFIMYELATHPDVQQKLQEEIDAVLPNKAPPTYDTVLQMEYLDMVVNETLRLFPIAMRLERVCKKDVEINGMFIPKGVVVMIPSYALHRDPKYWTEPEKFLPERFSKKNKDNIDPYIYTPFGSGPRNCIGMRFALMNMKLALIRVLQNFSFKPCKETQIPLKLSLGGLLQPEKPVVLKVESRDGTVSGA

[11] = molecular target: T3, Sigma non-opioid intracellular receptor 1; assay: Binding affinity to human sigma-1 receptor at 10 uM after 90 mins by radioligand displacement assay relative to control
[12] = Inhibition of calmodulin-dependent bovine neuronal NOS using [3H]-arginine as substrate assessed as citrulline formation after 30 mins; parameters: species or system Bos taurus
[13] = Selectivity ratio of Ki for recombinant human neuronal NOS to Ki for recombinant rat neuronal NOS
Nitric oxide synthase 1 [14] = molecular target: Nitric oxide synthase 1 (Homo sapiens, UniProt P29475); assay: Binding affinity to recombinant human neuronal NOS overexpressed in Escherichia coli assessed as production of nitric oxide from L-arginine measured for 5 mins by oxyhemoglobin NO capture assay
Sequence of Nitric oxide synthase 1 (Homo sapiens, UniProt P29475) (P29475 whole entry): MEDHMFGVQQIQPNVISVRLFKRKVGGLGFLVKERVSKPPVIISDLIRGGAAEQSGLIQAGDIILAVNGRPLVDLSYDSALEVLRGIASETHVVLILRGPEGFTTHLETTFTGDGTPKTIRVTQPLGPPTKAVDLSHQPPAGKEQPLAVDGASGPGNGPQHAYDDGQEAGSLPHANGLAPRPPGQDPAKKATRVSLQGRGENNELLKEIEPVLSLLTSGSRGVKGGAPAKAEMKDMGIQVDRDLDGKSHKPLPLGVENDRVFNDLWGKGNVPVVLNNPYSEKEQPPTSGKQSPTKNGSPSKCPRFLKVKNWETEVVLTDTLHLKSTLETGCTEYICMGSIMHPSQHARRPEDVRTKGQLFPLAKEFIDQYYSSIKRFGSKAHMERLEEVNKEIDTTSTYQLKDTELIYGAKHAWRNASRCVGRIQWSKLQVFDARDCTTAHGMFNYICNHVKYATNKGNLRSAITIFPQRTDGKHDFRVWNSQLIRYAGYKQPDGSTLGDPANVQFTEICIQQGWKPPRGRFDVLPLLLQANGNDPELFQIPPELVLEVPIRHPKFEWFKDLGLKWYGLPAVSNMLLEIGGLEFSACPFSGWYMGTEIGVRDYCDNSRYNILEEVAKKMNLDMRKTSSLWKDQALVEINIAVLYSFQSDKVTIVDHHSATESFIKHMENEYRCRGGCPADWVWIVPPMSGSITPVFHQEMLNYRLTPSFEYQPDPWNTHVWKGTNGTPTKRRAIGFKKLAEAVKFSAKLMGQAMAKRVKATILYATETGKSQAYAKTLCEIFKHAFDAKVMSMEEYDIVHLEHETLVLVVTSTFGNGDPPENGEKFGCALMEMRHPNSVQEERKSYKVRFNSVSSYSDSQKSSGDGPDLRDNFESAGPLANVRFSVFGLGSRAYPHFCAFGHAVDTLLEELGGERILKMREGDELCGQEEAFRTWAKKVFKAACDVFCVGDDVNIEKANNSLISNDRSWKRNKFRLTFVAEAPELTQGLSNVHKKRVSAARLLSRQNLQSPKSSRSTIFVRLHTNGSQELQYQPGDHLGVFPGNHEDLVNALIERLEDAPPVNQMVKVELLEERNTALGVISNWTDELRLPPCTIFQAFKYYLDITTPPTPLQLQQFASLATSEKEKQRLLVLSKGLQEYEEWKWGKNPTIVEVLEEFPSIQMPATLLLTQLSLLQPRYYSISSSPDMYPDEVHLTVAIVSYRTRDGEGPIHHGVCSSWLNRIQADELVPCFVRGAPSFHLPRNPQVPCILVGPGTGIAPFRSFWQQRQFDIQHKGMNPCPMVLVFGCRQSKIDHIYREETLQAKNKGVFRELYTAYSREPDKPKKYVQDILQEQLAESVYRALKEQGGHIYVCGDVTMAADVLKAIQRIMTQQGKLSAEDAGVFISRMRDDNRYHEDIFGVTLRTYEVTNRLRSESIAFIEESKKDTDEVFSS

[15] = molecular target: T5, Nitric oxide synthase, inducible (Mus musculus, UniProt P29477); assay: Binding affinity to recombinant mouse macrophage inducible NOS overexpressed in Escherichia coli assessed as production of nitric oxide from L-arginine measured for 5 mins by oxyhemoglobin NO capture assay
T5 sequence (P29477 whole entry): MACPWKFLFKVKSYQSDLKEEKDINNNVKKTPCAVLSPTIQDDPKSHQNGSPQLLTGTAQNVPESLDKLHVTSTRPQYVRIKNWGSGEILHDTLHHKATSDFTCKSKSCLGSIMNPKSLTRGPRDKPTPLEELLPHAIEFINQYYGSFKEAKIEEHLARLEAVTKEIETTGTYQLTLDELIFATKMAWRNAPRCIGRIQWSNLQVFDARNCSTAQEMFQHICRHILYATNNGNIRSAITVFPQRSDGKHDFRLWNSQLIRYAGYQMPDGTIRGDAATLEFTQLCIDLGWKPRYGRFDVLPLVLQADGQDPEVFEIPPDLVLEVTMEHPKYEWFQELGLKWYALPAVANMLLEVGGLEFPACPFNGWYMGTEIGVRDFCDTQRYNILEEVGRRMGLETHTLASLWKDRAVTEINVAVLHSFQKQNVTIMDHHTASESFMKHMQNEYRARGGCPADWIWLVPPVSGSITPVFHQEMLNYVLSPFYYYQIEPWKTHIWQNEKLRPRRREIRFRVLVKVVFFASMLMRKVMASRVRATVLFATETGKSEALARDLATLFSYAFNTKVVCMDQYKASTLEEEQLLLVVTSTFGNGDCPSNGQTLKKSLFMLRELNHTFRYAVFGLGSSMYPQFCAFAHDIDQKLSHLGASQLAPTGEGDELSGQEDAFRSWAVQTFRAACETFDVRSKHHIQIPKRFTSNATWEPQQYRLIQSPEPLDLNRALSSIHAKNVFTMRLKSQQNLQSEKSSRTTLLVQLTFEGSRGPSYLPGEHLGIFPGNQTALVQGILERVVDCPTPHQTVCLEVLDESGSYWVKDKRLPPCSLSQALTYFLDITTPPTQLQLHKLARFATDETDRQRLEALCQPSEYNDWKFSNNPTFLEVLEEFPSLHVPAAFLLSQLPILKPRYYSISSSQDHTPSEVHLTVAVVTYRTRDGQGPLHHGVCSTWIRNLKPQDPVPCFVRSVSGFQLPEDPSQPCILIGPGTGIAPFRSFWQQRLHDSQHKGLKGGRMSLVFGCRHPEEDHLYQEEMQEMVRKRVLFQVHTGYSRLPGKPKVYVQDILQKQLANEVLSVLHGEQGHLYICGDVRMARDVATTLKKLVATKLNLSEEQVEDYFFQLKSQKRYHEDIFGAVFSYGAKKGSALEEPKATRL

Nitric oxide synthase 3 = molecular target: T6, Nitric oxide synthase 3 (Bos taurus, UniProt P29473); assay: Binding affinity to recombinant bovine endothelial NOS overexpressed in Escherichia coli assessed as production of nitric oxide from L-arginine measured for 5 mins by oxyhemoglobin NO capture assay
T6 sequence (P29473 whole entry): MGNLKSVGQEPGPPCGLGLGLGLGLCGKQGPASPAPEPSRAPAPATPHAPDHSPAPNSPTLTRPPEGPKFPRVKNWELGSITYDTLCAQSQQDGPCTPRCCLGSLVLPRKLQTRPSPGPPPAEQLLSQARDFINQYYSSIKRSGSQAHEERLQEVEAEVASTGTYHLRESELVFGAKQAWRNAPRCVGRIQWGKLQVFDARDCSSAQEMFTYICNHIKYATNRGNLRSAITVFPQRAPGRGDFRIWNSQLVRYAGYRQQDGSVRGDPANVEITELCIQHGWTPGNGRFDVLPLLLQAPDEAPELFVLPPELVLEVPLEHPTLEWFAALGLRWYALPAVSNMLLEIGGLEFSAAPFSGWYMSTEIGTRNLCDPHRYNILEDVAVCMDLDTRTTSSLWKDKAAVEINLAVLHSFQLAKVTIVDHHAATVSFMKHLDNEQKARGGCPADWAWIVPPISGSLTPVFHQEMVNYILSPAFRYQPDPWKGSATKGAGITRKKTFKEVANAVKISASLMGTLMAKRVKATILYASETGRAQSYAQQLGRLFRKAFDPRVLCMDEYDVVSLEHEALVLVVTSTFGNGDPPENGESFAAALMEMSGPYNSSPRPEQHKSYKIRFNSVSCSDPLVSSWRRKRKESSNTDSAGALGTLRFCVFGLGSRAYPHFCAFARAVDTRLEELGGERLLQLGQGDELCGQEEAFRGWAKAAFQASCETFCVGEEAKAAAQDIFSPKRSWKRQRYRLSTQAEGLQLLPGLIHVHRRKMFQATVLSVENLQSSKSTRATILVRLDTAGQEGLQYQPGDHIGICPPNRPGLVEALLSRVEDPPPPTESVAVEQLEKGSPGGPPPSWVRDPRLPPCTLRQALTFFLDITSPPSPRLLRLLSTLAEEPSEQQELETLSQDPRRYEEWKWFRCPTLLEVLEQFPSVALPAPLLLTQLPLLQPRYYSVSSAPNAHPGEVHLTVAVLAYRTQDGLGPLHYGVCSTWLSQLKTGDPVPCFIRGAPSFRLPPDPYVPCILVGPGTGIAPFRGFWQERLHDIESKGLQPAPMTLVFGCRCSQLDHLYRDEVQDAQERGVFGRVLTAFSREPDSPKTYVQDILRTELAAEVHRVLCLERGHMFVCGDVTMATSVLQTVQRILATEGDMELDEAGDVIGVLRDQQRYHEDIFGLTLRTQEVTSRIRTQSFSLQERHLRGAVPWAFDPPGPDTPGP
Summary of the method: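 Purified recombinant bovine eNOS (E. coli-expressed) at 37 °C in 100 mM HEPES, 10% glycerol, pH 7.4, with 10 μM L-arginine and tetrahydrobiopterin, 100 μM NADPH, 0.83 mM CaCl2, ~320 units/mL calmodulin, and 3 μM human oxyhemoglobin. Methemoglobin formation read at 401 nm every 22 s for 5 min. Nine inhibitor concentrations (500 μM–50 nM), at least duplicate.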

Fc1cccc(CCCNCCc2ccnc(-n3cncn3)n2)c1
Ki (Nitric oxide synthase 1 [1]): 27 µM

Fc1cccc(CCCNCc2ccnc(-n3ccnc3)n2)c1
Ratio Ki [2]: 33 | Ratio Ki [3]: 4

Cl.Fc1cccc(CCCNCCc2ccnc(-n3ccnc3)n2)c1
inhibition (Homo sapiens): 88% | inhibition at 20 min, 10 µM (CYP2C19): > 70% | inhibition [4]: 87% | inhibition [5]: 83% | Drug recovery [6]: 73% | inhibition [7]: 95% | inhibition [8]: 88% | Ki [9]: 0.2 µM | inhibition at 10 min, 10 µM (CYP2D6): > 70% | Ki [10]: 0.2 µM | inhibition at 5 min, 10 µM (CYP3A4): > 70% | inhibition [11]: 94%

Cc1nccn1-c1nccc(CCNCCCc2cccc(F)c2)n1
Ki (Nitric oxide synthase 1 [1]): 11.5 µM

c1ccc(-n2ccnc2)cc1
IC50 [12]: 25 µM

Fc1cccc(C2CC2CNCCc2ccnc(-n3ccnc3)n2)c1 (stereo not given)
Ratio Ki [2]: 71 | Ratio Ki [13]: 6.4 | Ratio Ki [3]: 34

Fc1cccc(C[C@H]2C[C@@H]2NCCc2ccnc(-n3ccnc3)n2)c1
Ki (Nitric oxide synthase 1 [14]): 0.873 µM | Ki (Nitric oxide synthase 1 [1]): 0.15 µM | Ki [15]: 3 µM | Ki (Nitric oxide synthase 3): 40 µM

Cc1cn(-c2nccc(CCNCCCc3cccc(F)c3)n2)cn1
Ki (Nitric oxide synthase 1 [1]): 81 µM

Fc1cccc(C[C@@H]2C[C@H]2NCCc2ccnc(-n3ccnc3)n2)c1
Ki (Nitric oxide synthase 1 [14]): 0.137 µM | Ki (Nitric oxide synthase 1 [1]): 0.018 µM | Ki [15]: 2.14 µM | Ki (Nitric oxide synthase 3): 10.3 µM

c1c[nH]cn1 [IMIDAZOLE]
IC50 [12]: 200 µM

Cc1cncn1-c1nccc(CCNCCCc2cccc(F)c2)n1
Ki (Nitric oxide synthase 1 [14]): 0.303 µM | Ki (Nitric oxide synthase 1 [1]): 0.06 µM | Ki [15]: 24 µM | Ki (Nitric oxide synthase 3): 15.4 µM

Fc1cccc(CCNCCNc2ccnc(-n3ccnc3)n2)c1
Ratio Ki [2]: 109 | Ratio Ki [3]: 17

Clc1cccc(CCCNCCc2ccnc(-n3ccnc3)n2)c1
Ratio Ki [2]: 253 | Ratio Ki [13]: 3.9 | Ki [15]: 0.91 µM | Ratio Ki [3]: 28
